In article PMC5743405 (International Journal of Oncology, 2017):
Where “and” joins values, the source holds several entries; their conditions need not be identical. Identical values can stand only once.

Legend:
BDKRB1 = assay: PathHunter β-arrestin; assay type: cell-based; settings: 6 μM
Procedure, shortened: (§1)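 β-Arrestin recruitment assay: the enzyme acceptor is fused to β-arrestin and the ED fragment to the GPCR. Recruitment restores β-galactosidase, read by chemiluminescence. % activity = 100% × (test − vehicle)/(max control ligand − vehicle). % inhibition = 100% × (1 − (test − vehicle)/(EC80 control − vehicle)). An agonist hit needs >30% activity and RLU > baseline + 3×SD. An antagonist hit needs >35% inhibition and RLU < EC80 RLU − 3×SD.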

CCR3 = assay: PathHunter β-arrestin; assay type: cell-based; settings: 6 μM
Procedure, shortened: as §1

CCR4 = assay: PathHunter β-arrestin; assay type: cell-based; settings: antagonist mode, 6 μM
Procedure, shortened: (§2)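 Engineered cells express the receptor fused to one β-galactosidase fragment (ED) and β-arrestin fused to the complementing fragment (EA). Receptor activation recruits β-arrestin, which restores enzyme activity, and this is read by chemiluminescence (RLU). Agonist % activity is 100% × (test − vehicle)/(maximal control ligand − vehicle). Antagonist mode is challenged with an EC80 control agonist, and % inhibition is 100% × (1 − (test − vehicle)/(EC80 − vehicle)). Hits require >30% activity or >35% inhibition, plus a 3×SD RLU margin.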

CXCR2 = assay: PathHunter β-arrestin; assay type: cell-based; settings: 6 μM
Procedure, shortened: as §2

CXCR5 = assay: PathHunter β-arrestin; assay type: cell-based; settings: 6 μM
Procedure, shortened: as §2

F2R = assay: PathHunter β-arrestin; assay type: cell-based; settings: agonist mode, 6 μM
Procedure, shortened: as §2

GPR103 = assay: PathHunter β-arrestin; assay type: cell-based; settings: 6 μM
Procedure, shortened: (§3)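 Vendor-run (DiscoveRx) PathHunter enzyme fragment complementation. β-Arrestin carries the EA fragment and the receptor carries ED; recruitment restores β-gal activity, read by chemiluminescence (RLU). Agonist % activity = vehicle-subtracted RLU relative to max control ligand (gpcrMAX) or to vehicle (orphanMAX). Antagonist % inhibition = 100% × (1 − vehicle-subtracted sample RLU / vehicle-subtracted EC80 agonist control RLU).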

GPR92 = assay: PathHunter β-arrestin; assay type: cell-based; settings: 6 μM
Procedure, shortened: as §3

HTR1A = assay: PathHunter β-arrestin; assay type: cell-based; settings: antagonist mode, 6 μM
Procedure, shortened: as §3

HTR1F = assay: PathHunter β-arrestin; assay type: cell-based; settings: 6 μM
Procedure, shortened: as §3

MC5R = assay: PathHunter β-arrestin; assay type: cell-based; settings: 6 μM
Procedure, shortened: as §3

PPYR1 = assay: PathHunter β-arrestin; assay type: cell-based; settings: antagonist mode, 6 μM
RXFP3 = assay: PathHunter β-arrestin; assay type: cell-based; settings: 6 μM
Procedure, shortened: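 β-Arrestin recruitment to GPCR read by β-galactosidase fragment complementation and chemiluminescence. Agonist: % = 100 × (test − vehicle)/(max control ligand − vehicle), hit at >30% and RLU > baseline + 3 SD. Antagonist, against EC80 agonist: % inhibition = 100 × (1 − (test − vehicle)/(EC80 − vehicle)), hit at >35% and RLU < EC80 − 3 SD.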

nuclear receptor = assay: PathHunter NHR assays, nhrMAX panel, antagonist mode; assay type: cell-based; settings: summary of Table IV
Procedure, shortened: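 Enzyme fragment complementation: NHR nuclear recruitment of a co-activator peptide fusion restores β-galactosidase, read by chemiluminescence. Test compound preincubated 1 h before agonist challenge. % inhibition = 100 × (1 − (test − vehicle RLU)/(EC80 control − vehicle RLU)). Hit requires >35% inhibition and mean RLU below EC80 RLU − 3 × EC80 SD.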

TLR8 = assay: western blot, JJ012 cells; assay type: cell-based, human; settings: vs untreated control, overnight incubation
TLR1 = assay: RT2 qPCR primer assay, JJ012 cells; assay type: cell-based, human
Procedure, shortened: (§4)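 RNA was extracted, checked by spectrophotometry and reverse-transcribed. Custom RT2 SYBR-Green primer assays were run on three samples in technical triplicate. Ct was normalised to mean GAPDH/ACTB, ΔΔCt taken versus control, and fold change = 2^−ΔΔCt.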

TLR2 = assay: RT2 qPCR primer assay, JJ012 cells; assay type: cell-based, human; settings: 1 μg/ml PRP-1
Procedure, shortened: as §4

Proline rich polypeptide 1 [PRP-1]
% Activity (BDKRB1; agonist mode): 1%
% Inhibition (BDKRB1; antagonist mode): −8%
% Activity (CCR3; agonist mode): 2%
% Inhibition (CCR3; antagonist mode): −3%
% Inhibition (CCR4): 2%
% Activity (CXCR2; agonist mode): 1%
% Inhibition (CXCR2; antagonist mode): −3%
% Activity (CXCR5; agonist mode): 1%
% Inhibition (CXCR5; antagonist mode): −8%
% Activity (F2R): −2%
% Activity (GPR103; agonist mode): 2%
% Inhibition (GPR103; antagonist mode): 6%
% Activity (GPR92; agonist mode): 1%
% Inhibition (GPR92; antagonist mode): 12%
% Inhibition (HTR1A): −5%
% Activity (HTR1F; agonist mode): 2%
% Inhibition (HTR1F; antagonist mode): 2%
% Activity (MC5R; agonist mode): 2%
% Inhibition (MC5R; antagonist mode): −5%
% Inhibition (PPYR1): −4%
% Activity (RXFP3; agonist mode): 6%
% Inhibition (RXFP3; antagonist mode): −3%
nuclear receptor antagonism (nuclear receptor): neither that this peptide was agonist for orphan receptors (Table III) or agonist/antagonist for nuclear receptor
protein expression (TLR8): no indication of PRP-1 effect
gene expression (TLR1; 10 μg/ml PRP-1, heat map, average Ct, technical triplicates): well expressed
fold change (∆Ct) (TLR1; qRT-PCR): did not report significant fold change
fold upregulation (∆∆Ct) (TLR2; P<0.0001, 2^−∆∆Ct, normalized to GAPDH, ACTB): 5.26 fold and > 5 fold
gene expression (TLR2; heat map, vs nontreated control, technical triplicates): high expression
